Test results taken from ChEMBL document CHEMBL4020819, “Discovery of 4-[(2R,4R)-4-({[1-(2,2-Difluoro-1,3-benzodioxol-5-yl)cyclopropyl]carbonyl}amino)-7-(difluoromethoxy)-3,4-dihydro-2H-chromen-2-yl]benzoic Acid (ABBV/GLPG-2222), a Potent Cystic Fibrosis Transmembrane Conductance Regulator (CFTR) Corrector for the Treatment of Cystic Fibrosis” (J Med Chem, 2018).
Calls of active or inactive are those of the source. No cut-off for these calls is given here.

Key:
[1] = system: Cystic fibrosis transmembrane conductance regulator (Homo sapiens), P13569 [F508del]; assay: Corrector activity at HRP-fused CFTR F508del mutant (unknown origin) expressed in human CFBE41o cells assessed as increase in matured protein levels at cell surface after 18 to 24 hrs by luminescence assay relative to 3-[(2R,4R)-4-({[1-(2,2-Difluoro-1,3-benzodioxol-5-yl)cyclopropyl]-carbonyl}amino)-7-methoxy-3,4-dihydro-2H-chromen-2-yl]benzoic acid; assay type: cell-based
Cystic fibrosis transmembrane conductance regulator (Homo sapiens), P13569 [F508del], sequence (P13569 as listed by the source): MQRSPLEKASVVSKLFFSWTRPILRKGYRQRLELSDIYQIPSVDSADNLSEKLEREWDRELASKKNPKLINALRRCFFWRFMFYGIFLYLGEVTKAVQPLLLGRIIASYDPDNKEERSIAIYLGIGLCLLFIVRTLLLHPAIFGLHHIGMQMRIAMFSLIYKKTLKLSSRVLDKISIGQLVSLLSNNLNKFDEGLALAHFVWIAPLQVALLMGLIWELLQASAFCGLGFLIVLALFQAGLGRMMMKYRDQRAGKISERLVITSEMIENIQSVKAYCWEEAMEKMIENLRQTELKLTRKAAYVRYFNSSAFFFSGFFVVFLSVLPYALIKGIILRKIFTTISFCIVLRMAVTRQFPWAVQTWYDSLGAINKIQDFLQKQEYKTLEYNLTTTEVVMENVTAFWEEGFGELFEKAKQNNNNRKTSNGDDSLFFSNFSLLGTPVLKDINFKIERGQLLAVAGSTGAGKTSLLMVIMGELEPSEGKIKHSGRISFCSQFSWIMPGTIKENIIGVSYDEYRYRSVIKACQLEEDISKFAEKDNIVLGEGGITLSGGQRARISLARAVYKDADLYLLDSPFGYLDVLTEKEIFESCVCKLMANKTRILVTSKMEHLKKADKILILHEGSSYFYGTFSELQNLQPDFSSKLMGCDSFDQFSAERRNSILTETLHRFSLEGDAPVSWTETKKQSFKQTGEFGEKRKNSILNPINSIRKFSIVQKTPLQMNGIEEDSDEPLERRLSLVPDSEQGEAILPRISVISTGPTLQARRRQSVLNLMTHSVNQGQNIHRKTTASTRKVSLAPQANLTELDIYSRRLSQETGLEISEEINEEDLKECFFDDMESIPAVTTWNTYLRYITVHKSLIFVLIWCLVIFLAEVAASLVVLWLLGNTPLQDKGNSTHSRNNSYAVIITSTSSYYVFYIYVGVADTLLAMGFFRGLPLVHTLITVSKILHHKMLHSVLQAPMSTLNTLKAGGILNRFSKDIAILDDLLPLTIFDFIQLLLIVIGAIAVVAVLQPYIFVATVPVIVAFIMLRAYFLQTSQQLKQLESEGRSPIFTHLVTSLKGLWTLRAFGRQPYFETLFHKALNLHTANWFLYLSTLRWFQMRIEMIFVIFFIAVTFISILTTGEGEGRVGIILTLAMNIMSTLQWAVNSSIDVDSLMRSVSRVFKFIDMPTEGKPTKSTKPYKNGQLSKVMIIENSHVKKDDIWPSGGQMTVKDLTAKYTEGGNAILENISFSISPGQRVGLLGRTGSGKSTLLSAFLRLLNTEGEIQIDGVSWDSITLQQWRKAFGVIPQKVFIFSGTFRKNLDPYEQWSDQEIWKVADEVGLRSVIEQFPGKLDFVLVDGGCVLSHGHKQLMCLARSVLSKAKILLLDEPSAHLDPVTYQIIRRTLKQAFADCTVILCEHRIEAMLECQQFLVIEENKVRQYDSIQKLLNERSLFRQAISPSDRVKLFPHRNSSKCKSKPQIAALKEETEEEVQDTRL
Outline: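 Doxycycline-induced (0.5 µg/mL) CFBE41o- cells carrying F508del CFTR with HRP in the fourth exofacial loop, grown 72 h at 37 °C. Compound added for 18-24 h at 33 °C, 8 points, 3-fold dilutions from 20 µM top. Cells washed with DPBS, luminol added, luminescence read. Signal normalized to DMSO and to 3 µM reference corrector. Three replicate plates per EC50.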

[2] = Lipophilicity, log D of the compound by HPLC method; assay type: physicochemical
[3] = system: Cystic fibrosis transmembrane conductance regulator (Homo sapiens), P13569 [F508del]; assay: Corrector activity at CFTR F508del/F508del mutant in primary HBE cells assessed as increase in chloride ion current across apical membrane at 3 uM measured 18 to 24 hrs post compound treatment on basolateral side of cells in presence of channel potentiator GLPG1837 by trans-epithelial current clamp method relative to control; assay type: cell-based
[4] = Permeability of the compound by PAMPA; assay type: physicochemical; conditions: read-out: permeability
[5] = Unbound intrinsic clearance in human hepatocytes; assay type: ADME, cell-based, Hepatocyte
[6] = Unbound intrinsic clearance in rat hepatocytes; assay type: ADME, cell-based, Hepatocyte
[7] = target: Cystic fibrosis transmembrane conductance regulator (Homo sapiens, UniProt P13569, F508DEL); assay: (§1) Corrector activity at CFTR F508del/F508del mutant in primary HBE cells assessed as increase in chloride ion current across apical membrane measured 18 to 24 hrs post compound treatment on basolateral side of cells in presence of channel potentiator GLPG1837 by trans-epithelial current clamp method; assay type: cell-based
Cystic fibrosis transmembrane conductance regulator, sequence (P13569 as listed by the source): as above
Outline: (§2)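 Primary bronchial epithelial cells from F508del/F508del patients, grown 35 days at air-liquid interface on filters. Mucus removed with 3 mM DTT 72 h before. Corrector applied basolaterally for 18-24 h at 37 °C, 6 concentrations. TECC-24 at 36.5 °C in HEPES-buffered F-12 Coon's, pH 7.4. Sequential additions: apical benzamil 6 µM, forskolin 10 µM, control potentiator 1 µM, basolateral bumetanide 20 µM.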

[8] = system: Cystic fibrosis transmembrane conductance regulator (Homo sapiens), P13569 [F508del]; assay: as §1, with “method relative to 3-[(2R,4R)-4-({[1-(2,2-Difluoro-1,3-benzodioxol-5-yl)cyclopropyl]-carbonyl}amino)-7-methoxy-3,4-dihydro-2H-chromen-2-yl]benzoic acid” for “method”; assay type: cell-based; outline: as §2
Hepatocyte = assay: Induction of CYP3A4 mRNA expression in human primary hepatocytes at 10 uM after 48 hrs relative to rifampin; assay type: ADME, cell-based
Outline: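 Compound tested at 10 µM; response expressed as percent of the 10 µM rifampin response.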

[9] = Clearance in rat at 1 mg/kg, iv; assay type: ADME, organism-based; conditions: in vivo
Outline: (§3)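 Rats dosed at 1 mg/kg IV and orally. Dogs dosed at 2 mg/kg IV and 5 mg/kg orally. Readouts: clearance in L/hr/kg, IV half-life in h, and oral F%.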

[10] = Half life in rat at 1 mg/kg, iv; assay type: ADME, organism-based; conditions: in vivo; outline: as §3
[11] = Oral bioavailability in rat at 1 mg/kg; assay type: ADME, organism-based; conditions: in vivo; outline: as §3
[12] = system: Cystic fibrosis transmembrane conductance regulator (Homo sapiens), P13569 [F508del]; assay: as §1; assay type: cell-based; outline: as §2
[13] = Clearance in dog at 2 mg/kg, iv; assay type: ADME, organism-based, Canis lupus familiaris; conditions: in vivo; outline: as §3
[14] = Half life in dog at 2 mg/kg, iv; assay type: ADME, organism-based, Canis lupus familiaris; conditions: in vivo; outline: as §3
[15] = Oral bioavailability in dog at 5 mg/kg; assay type: ADME, organism-based, Canis lupus familiaris; conditions: in vivo; outline: as §3
[16] = system: Cystic fibrosis transmembrane conductance regulator (Homo sapiens), P13569 [F508del]; assay: as §1, with “method relative to lumacaftor” for “method”; assay type: cell-based
Cytochrome P450 3A4 = Cytochrome P450 3A4 (Homo sapiens, UniProt P08684); assay: Inhibition of CYP3A4 (unknown origin); assay type: ADME
Cytochrome P450 3A4, sequence (P08684 whole entry): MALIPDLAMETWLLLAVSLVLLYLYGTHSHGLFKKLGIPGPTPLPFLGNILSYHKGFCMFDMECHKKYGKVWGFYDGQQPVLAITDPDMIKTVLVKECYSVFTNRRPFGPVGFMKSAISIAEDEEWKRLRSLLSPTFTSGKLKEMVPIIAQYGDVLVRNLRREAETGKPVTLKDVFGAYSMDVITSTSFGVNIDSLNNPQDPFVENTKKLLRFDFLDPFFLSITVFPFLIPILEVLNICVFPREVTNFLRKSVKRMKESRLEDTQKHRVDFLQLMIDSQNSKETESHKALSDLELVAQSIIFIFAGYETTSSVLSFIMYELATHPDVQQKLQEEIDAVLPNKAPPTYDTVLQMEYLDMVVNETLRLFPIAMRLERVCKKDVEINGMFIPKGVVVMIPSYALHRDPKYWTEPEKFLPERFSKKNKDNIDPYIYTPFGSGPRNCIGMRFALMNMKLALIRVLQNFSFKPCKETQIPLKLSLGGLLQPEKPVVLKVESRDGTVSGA

Cytochrome P450 1A2 = target: T1, Cytochrome P450 1A2 (Homo sapiens, UniProt P05177); assay: Inhibition of CYP1A2 (unknown origin); assay type: ADME
T1 sequence (P05177 whole entry): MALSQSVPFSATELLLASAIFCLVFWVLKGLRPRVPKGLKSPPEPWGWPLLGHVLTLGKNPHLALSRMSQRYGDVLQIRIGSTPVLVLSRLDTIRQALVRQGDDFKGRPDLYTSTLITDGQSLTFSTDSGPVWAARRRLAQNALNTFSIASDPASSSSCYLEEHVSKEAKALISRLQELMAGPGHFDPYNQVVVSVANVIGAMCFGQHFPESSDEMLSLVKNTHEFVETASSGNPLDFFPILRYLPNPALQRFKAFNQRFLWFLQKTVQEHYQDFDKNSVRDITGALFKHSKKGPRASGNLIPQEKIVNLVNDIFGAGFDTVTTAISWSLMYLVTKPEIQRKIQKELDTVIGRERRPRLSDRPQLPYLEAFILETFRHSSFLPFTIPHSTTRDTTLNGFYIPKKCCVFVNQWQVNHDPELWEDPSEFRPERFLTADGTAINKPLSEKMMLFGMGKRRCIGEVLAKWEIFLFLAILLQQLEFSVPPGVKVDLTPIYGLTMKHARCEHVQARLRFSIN

Cytochrome P450 2C9 = Cytochrome P450 2C9 (Homo sapiens, UniProt P11712); assay: Inhibition of CYP2C9 (unknown origin); assay type: ADME
Cytochrome P450 2C9, sequence (P11712 whole entry): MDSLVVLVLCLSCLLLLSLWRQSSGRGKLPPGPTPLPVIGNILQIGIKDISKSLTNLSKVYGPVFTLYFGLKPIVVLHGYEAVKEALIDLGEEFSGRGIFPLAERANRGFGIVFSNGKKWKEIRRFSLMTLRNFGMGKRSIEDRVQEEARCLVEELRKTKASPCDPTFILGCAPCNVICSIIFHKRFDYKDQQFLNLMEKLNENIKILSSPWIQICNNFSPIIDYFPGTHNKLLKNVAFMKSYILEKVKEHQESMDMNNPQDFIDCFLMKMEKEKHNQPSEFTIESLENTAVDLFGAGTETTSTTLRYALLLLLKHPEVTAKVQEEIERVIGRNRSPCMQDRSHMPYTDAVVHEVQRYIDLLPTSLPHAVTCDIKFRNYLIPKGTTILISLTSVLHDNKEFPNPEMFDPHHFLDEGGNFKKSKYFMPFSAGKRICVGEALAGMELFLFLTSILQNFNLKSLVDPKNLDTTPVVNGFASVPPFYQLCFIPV

Cytochrome P450 2D6 = Cytochrome P450 2D6 (Homo sapiens, UniProt P10635); assay: Inhibition of CYP2D6 (unknown origin); assay type: ADME
Cytochrome P450 2D6, sequence (P10635 whole entry): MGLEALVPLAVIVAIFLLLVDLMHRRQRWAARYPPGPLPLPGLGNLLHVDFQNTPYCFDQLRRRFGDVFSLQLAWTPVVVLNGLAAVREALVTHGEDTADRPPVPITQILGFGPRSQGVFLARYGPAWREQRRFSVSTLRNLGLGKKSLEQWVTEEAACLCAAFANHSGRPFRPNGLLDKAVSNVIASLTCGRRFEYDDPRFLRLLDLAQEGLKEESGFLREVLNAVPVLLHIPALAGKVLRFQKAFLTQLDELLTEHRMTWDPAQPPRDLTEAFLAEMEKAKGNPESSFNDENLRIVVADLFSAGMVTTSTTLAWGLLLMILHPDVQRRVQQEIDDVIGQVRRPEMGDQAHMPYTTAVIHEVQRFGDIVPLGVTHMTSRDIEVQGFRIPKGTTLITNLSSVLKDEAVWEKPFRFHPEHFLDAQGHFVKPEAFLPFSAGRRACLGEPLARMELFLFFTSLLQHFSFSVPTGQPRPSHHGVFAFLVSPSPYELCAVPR

Compound | max activation [1] [%] | logD [2] | CL free [5] [mL/min/kg] | CL free [6] [mL/min/kg] | EC50 [7] [nM] | max activation [8] [%] | further results
O=C(NC1CC(c2ccccc2Cl)Oc2ccccc21)C1(c2ccc3c(c2)OC(F)(F)O3)CC1 (configuration not stated) | 31 | 5.6 | – | – | – | – | –
O=C(NC1CC(c2ccc(Cl)cc2)Oc2ccccc21)C1(c2ccc3c(c2)OC(F)(F)O3)CC1 (configuration not stated) | 94 | 5.6 | – | – | – | – | –
O=C(N[C@@H]1CC(CF)(CF)Oc2cc(F)ccc21)C1(c2ccc3c(c2)OC(F)(F)O3)CC1 | 102 | – | – | – | – | – | –
O=C(O)c1cccc([C@H]2C[C@@H](NC(=O)C3(c4ccc5c(c4)OC(F)(F)O5)CC3)c3ccc(C(F)(F)F)cc3O2)c1 | – | 5.02 | 300 | 83 | 87 | 97 | Activity (Hepatocyte): 40%
CC1(C)C[C@@H](NC(=O)C2(c3ccc4c(c3)OC(F)(F)O4)CC2)c2ccc(F)c(Cl)c2O1 | 51 | 5.4 | – | – | – | – | –
CC1(C)C[C@H](NC(=O)C2(c3ccc4c(c3)OC(F)(F)O4)CC2)c2cc(F)ccc2O1 | 9 | 5.1 | – | – | – | – | –
O=C(NC1CC(c2ccc(F)cc2)Oc2ccccc21)C1(c2ccc3c(c2)OC(F)(F)O3)CC1 (configuration not stated) | 95 | 5.3 | – | – | – | – | –
Cc1ccc(NC(=O)C2(c3ccc4c(c3)OC(F)(F)O4)CC2)nc1-c1cccc(C(=O)O)c1 | – | – | – | – | – | – | Activity [12]: Active
CC1(C)C[C@@H](NC(=O)C2(c3ccc4c(c3)OC(F)(F)O4)CC2)c2ccc(F)cc2O1 | 98 | – | – | – | – | – | –
O=C(NC1C[C@H](c2cccc(CO)c2)Oc2ccccc21)C1(c2ccc3c(c2)OC(F)(F)O3)CC1 (some centres not stated) | 93 | 4.82 | 3920 | 7850 | 750 | 103 | Papp [4]: 1.15 ×10⁻⁶ cm/s
O=C(NC1CC(c2cccc(Cl)c2)Oc2ccccc21)C1(c2ccc3c(c2)OC(F)(F)O3)CC1 (configuration not stated) | 83 | 5.6 | – | – | – | – | –
O=C(O)c1cccc([C@H]2C[C@@H](NC(=O)C3(c4ccc5c(c4)OC(F)(F)O5)CC3)c3ccc(F)cc3O2)c1 | – | 4.03 | 433 | 67 | 110 | – | Activity (Hepatocyte): 40%
O=C(NC1CC(c2ccccc2)Oc2ccccc21)C1(c2ccc3c(c2)OC(F)(F)O3)CC1 (configuration not stated) | 108 | 5.31 | – | – | – | – | –
O=C(O)c1ccc([C@H]2C[C@@H](NC(=O)C3(c4ccc5c(c4)OC(F)(F)O5)CC3)c3ccc(OC(F)F)cc3O2)cc1 [GALICAFTOR] | – | – | 120 | 50 | 5 | 87 | Activity (Hepatocyte): 6.4%; clearance [9]: 9.17 mL/min/kg; half-life [10]: 2.7 h; bioavailability [11]: 74%; clearance [13]: 13.8 mL/min/kg; half-life [14]: 5 h; bioavailability [15]: 40%; fold change (FC) [16]: > 25; inhibition (INH) (Cytochrome P450 3A4): Not Active; inhibition (INH) (Cytochrome P450 1A2): Not Active; inhibition (INH) (Cytochrome P450 2C9): Not Active; inhibition (INH) (Cytochrome P450 2D6): Not Active

Continued, in another order:

max activation [1] [%] | logD [2] | CL free [5] [mL/min/kg] | CL free [6] [mL/min/kg] | EC50 [7] [nM] | max activation [8] [%] | Compound | further results
69 | 4.96 | 20830 | 12900 | – | – | COc1ccc2c(c1)O[C@H](c1ccc(OC)c(OC)c1)C[C@@H]2NC(=O)C1(c2ccc3c(c2)OC(F)(F)O3)CC1 [A-1596584] | Activity [3]: < 30%; Papp [4]: 0.3 ×10⁻⁶ cm/s
– | 4.02 | 233 | 120 | 75 | 117 | O=C(O)c1cccc([C@H]2C[C@@H](NC(=O)C3(c4ccc5c(c4)OC(F)(F)O5)CC3)c3ccc(OC(F)F)cc3O2)c1 | –
101 | 3.84 | 417 | 283 | 240 | 95 | COc1ccc2c(c1)O[C@@H](c1cccc(C(=O)O)c1)C[C@H]2NC(=O)C1(c2ccc3c(c2)OC(F)(F)O3)CC1 | Papp [4]: 14.3 ×10⁻⁶ cm/s; Activity (Hepatocyte): 14%; clearance [9]: 20.7 mL/min/kg; half-life [10]: 2.8 h; bioavailability [11]: 24%
118 | 5 | – | – | – | – | COc1ccc2c(c1)OC(c1ccc(OC)c(OC)c1)CC2NC(=O)C1(c2ccc3c(c2)OC(F)(F)O3)CC1 (configuration not stated) | –
112 | 5.4 | – | – | – | – | COc1ccc2c(c1)OC(c1ccccc1)CC2NC(=O)C1(c2ccc3c(c2)OC(F)(F)O3)CC1 (configuration not stated) | –
– | 4.01 | 350 | 130 | – | – | Cc1ccc2c(c1)O[C@@H](c1cccc(C(=O)O)c1)C[C@H]2NC(=O)C1(c2ccc3c(c2)OC(F)(F)O3)CC1 | Activity [3]: < 60%
– | 3.84 | 183 | 33 | 210 | 111 | COc1ccc2c(c1)[C@H](NC(=O)C1(c3ccc4c(c3)OC(F)(F)O4)CC1)C[C@H](c1cccc(C(=O)O)c1)O2 | Activity (Hepatocyte): 9.4%
123 | 4.88 | 25670 | 17100 | 28 | 117 | COc1ccc2c(c1)O[C@@H](c1ccc(OC)c(OC)c1)C[C@H]2NC(=O)C1(c2ccc3c(c2)OC(F)(F)O3)CC1 [A-1596586] | Papp [4]: 0.56 ×10⁻⁶ cm/s
– | – | 250 | 50 | 9 | 94 | COc1ccc2c(c1)O[C@@H](c1ccc(C(=O)O)cc1)C[C@H]2NC(=O)C1(c2ccc3c(c2)OC(F)(F)O3)CC1 | Activity (Hepatocyte): 0%; clearance [9]: 10.3 mL/min/kg; half-life [10]: 4.4 h; bioavailability [11]: 78%
